Data reported in PubChem BioAssay.
Records with an inconclusive call do not appear.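 Rule for the calls, unless noted: active = viability at or below 27.92% in each of two runs, the all-compound median minus 4 SD; inconclusive = no clear call, values can overlap the other calls; inactive = the rest.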

Tests used:
[1] = S. cerevisiae growth inhibition in permissive medium (OD615), pilot counter-assay for S. cerevisiae lifespan shortening project, permissive growth control (AID 705;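 active = growth inhibition above 25% in both replicates, a cutoff set 3 SD above the mean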); conditions: OD615, 24 h, at 10 µM, active compounds read high
Outline: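 System: S. cerevisiae with engineered DeaD lifespan system / Measured by: absorbance (optical density) at 615 nm / Read-out: reduction in yeast growth (OD615) / Times: 4 h cell pre-growth, 24 h exposure at 30 °C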

[2] = S. cerevisiae growth inhibition in restrictive medium, OD615, pilot screen, restrictive growth control, yeast lifespan reduction project (AID 706;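 active = growth inhibition above a set limit, 3 SD over mean compound inhibition, in both replicates, cut at about 43% in these data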;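 note: modified DeaD lifespan yeast strain shifted to restrictive glucose medium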); conditions: OD615, 48 h, at 10 µM, active compounds read high
Outline: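 System: Engineered S. cerevisiae DeaD strain | Buffer or medium: Glucose-based CSMM-D restrictive medium | Schedule: 4 h pre-incubation, 48 h exposure at 30 °C | Technique: Optical density at 615 nm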

[3] = doxorubicin toxicity protection in MRP-1 cells – H69AR cells, CellTiter-Glo, duplicate, MRP-1 activator project, pilot screen (AID 807;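 active = viability increase at or above a cutoff of the median across tested compounds plus 3 SD, cut at about 8.5% in these data, passing the limit was not always enough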;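 note: compound pretreatment 18-22 h then 72 h combined with doxorubicin; 0% = doxorubicin alone and 100% = vehicle without doxorubicin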); conditions: H69AR viability with doxorubicin, CellTiter-Glo luminescence; at 10 µM; active compounds read high
[4] = viability of HCT116 without oncogenic beta-catenin – human colon tumor cells, pilot screen (AID 823;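 active = cell viability at or below a set limit in both duplicate runs, the limit being the all-compound median minus 4 SD, cut at about 23% in these data, passing the limit was not always enough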;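 note: 0% = wells killed by 20 µM Hyamine and 100% = untreated DMSO cell wells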); conditions: HCT116 beta-catenin knockout viability, CellTiter-Glo, 60 h; at 10 µM; active compounds read low
[5] = viability of PTEN-null HCT116 cells – cell-based, HCT116 clonal line, CellTiter-Glo, pilot screen (AID 824); conditions: HCT116 PTEN-deleted viability, 60 h, at 10 µM, active compounds read low;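 note: 0% = 20 µM Hyamine control and 100% = vehicle cell control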
[6] = RAM pathway blockade in budding yeast – dse1pr::URA3 reporter, 5-FOA selection, pilot screen (AID 869;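 active = inhibition over a set limit, the all-compound mean plus 3 SD, in both replicate runs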;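 note: 0% = DMSO wells with no growth and 100% = 10 µM 1-NA-PP1 with full growth; RAM network block rescues cells from 5-FOA so hits raise OD615 growth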); conditions: S. cerevisiae dse1pr::URA3 5-FOA growth, OD615, 2 d; at 10 µM; active compounds read high; strain carries analog-sensitive mutant Cbk1 kinase
[7] = RAM signaling pathway blockade in yeast – S. cerevisiae, Pdr1DBD-CYC8 efflux-inhibited sensitized strain, primary screen (AID 1298;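 active = RAM network inhibition above 8.4% in each of two replicates, 3 SD over the compound average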;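 note: 0% = DMSO untreated cells without growth and 100% = 10 µM 1-NA-PP1 full growth; higher means more yeast growth rescued from 5-FOA killing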); conditions: S. cerevisiae cbk1-as DSE1-URA3 strain, 5-FOA growth OD615, 2 d; at 50 µM; active compounds read high

CCCOC(=O)C1=C(C)NC2=C(C(=O)C(C(=O)OC)C(C)C2)C1c1ccc(N(CC)CC)cc1 (stereo not drawn)
inactive: growth inhibition [1] -10.6% | growth inhibition [2] -19.6% | viability increase [3] -3.23% | viability [4] 65.7% | viability [5] 56.8% | inhibition [6] 1.56% | RAM network inhibition [7] 1.46%

CCOC(=O)N1CCN(c2ccc3nnnn3n2)CC1
inactive: growth inhibition [1] -4.75% | growth inhibition [2] 1.97% | viability increase [3] 0.77% | viability [4] 101% | viability [5] 101% | inhibition [6] 0.275% | RAM network inhibition [7] 0.43%

CC(=O)Nc1c(-c2ccccc2)nc2ncccn12
inactive: growth inhibition [1] -4.64% | growth inhibition [2] -5.57% | viability increase [3] -0.33% | viability [4] 108% | viability [5] 95.4% | inhibition [6] 2.77% | RAM network inhibition [7] 0.97%

Cc1cc(Nc2cccc(F)c2)n2ncnc2n1
inactive: growth inhibition [1] -0.15% | growth inhibition [2] 12.3% | viability increase [3] 0% | viability [4] 101% | viability [5] 106% | inhibition [6] 1.23% | RAM network inhibition [7] 0.16%

CCOC(=O)C1CCN(C(=O)Cn2cc3c(n2)CCC(C)C3)CC1 (stereo not drawn)
inactive: growth inhibition [1] -5.55% | growth inhibition [2] -0.07% | viability increase [3] 0.98% | viability [4] 97.6% | viability [5] 95.6% | inhibition [6] 1.87% | RAM network inhibition [7] 1.77%

Cc1c(NC(=O)C(C)N2C(=O)C3C4C=CC(C4)C3C2=O)c(=O)n(-c2ccccc2)n1C (stereo not drawn)
inactive: growth inhibition [1] -8.7% | growth inhibition [2] -11.3% | viability increase [3] -0.72% | viability [4] 95.4% | viability [5] 93.2% | inhibition [6] 1.39% | RAM network inhibition [7] 2.56%

O=C(c1ccccc1NS(=O)(=O)c1cccs1)N1CCCC1
inactive: growth inhibition [1] -1.34% | growth inhibition [2] 3.17% | viability increase [3] -0.63% | viability [4] 93.1% | viability [5] 94.1% | inhibition [6] 1.84% | RAM network inhibition [7] 1.28%

CCCC(=O)N(Cc1cc2cc(C)ccc2[nH]c1=O)c1ccccc1OC
inactive: growth inhibition [1] 1.1% | growth inhibition [2] 1.19% | viability increase [3] -0.05% | viability [4] 80.7% | viability [5] 78% | inhibition [6] 1.04% | RAM network inhibition [7] 9.81%

CCOC(=O)c1c(NC(=O)c2ccco2)sc2c1CCCC2
inactive: growth inhibition [1] -15.7% | growth inhibition [2] -15.4% | viability increase [3] 1.84% | viability [4] 97.8% | viability [5] 101% | inhibition [6] 4.13% | RAM network inhibition [7] 1.41%

O=C(CN1CCN(C(=O)c2ccco2)CC1)Nc1ccccc1-c1ccccc1
inactive: growth inhibition [1] 6.65% | growth inhibition [2] 6.94% | viability increase [3] -2.16% | viability [4] 91% | viability [5] 86.1% | inhibition [6] 1.32% | RAM network inhibition [7] 3.75%

O=C(NCCNC(=O)c1ccc(Br)o1)c1ccc(Br)o1
inactive: growth inhibition [1] -7.92% | growth inhibition [2] 4.26% | viability increase [3] 1.39% | viability [4] 99.1% | viability [5] 105% | inhibition [6] 0.39% | RAM network inhibition [7] 0.1%

O=C(Nc1cccc(F)c1)c1ccc(S(=O)(=O)N2CCCC2)cc1
inactive: growth inhibition [1] -3.88% | growth inhibition [2] 0% | viability increase [3] 1.26% | viability [4] 101% | viability [5] 97% | inhibition [6] 1.78% | RAM network inhibition [7] -0.43%

NC(=O)CC1NC(=O)c2ccccc21 (stereo not drawn)
inactive: growth inhibition [1] -11.7% | growth inhibition [2] -6.05% | viability increase [3] 0.12% | viability [4] 91.7% | viability [5] 100% | inhibition [6] 1.28% | RAM network inhibition [7] 3.47%

Cn1c(C(=O)NCCc2c[nH]c3ccccc23)cc2sccc21
inactive: growth inhibition [1] -2.17% | growth inhibition [2] 12.7% | viability increase [3] -4.58% | viability [4] 95% | viability [5] 88% | inhibition [6] 1.56% | RAM network inhibition [7] 2%

O=C(Cc1cccs1)N1CCN(c2ccccn2)CC1
inactive: growth inhibition [1] -2.47% | growth inhibition [2] -11.1% | viability increase [3] -0.45% | viability [4] 93.5% | viability [5] 98% | inhibition [6] 0.735% | RAM network inhibition [7] 2.55%

O=C(CCCn1c(=O)[nH]c2ccccc2c1=O)N1CCN(c2ccccn2)CC1
inactive: growth inhibition [1] -3.37% | growth inhibition [2] -16.9% | viability increase [3] -3.43% | viability [4] 98.3% | viability [5] 96.2% | inhibition [6] 2.37% | RAM network inhibition [7] 3.32%

CCc1ccc2[nH]cc(C(=O)OCCOC)c(=O)c2c1
inactive: growth inhibition [1] -19.9% | growth inhibition [2] 0.075% | viability increase [3] -1.15% | viability [4] 88% | viability [5] 87.5% | inhibition [6] 1.91% | RAM network inhibition [7] 1.6%

c1ccc2c(c1)ncc1cccn12
inactive: growth inhibition [1] -16.6% | growth inhibition [2] -12.8% | viability increase [3] -5.24% | viability [4] 104% | viability [5] 89% | inhibition [6] 2.58% | RAM network inhibition [7] 5.07%

O=C(Cn1nc(-c2ccc(Cl)cc2)ccc1=O)NCCN1CCOCC1
inactive: growth inhibition [1] -3.21% | growth inhibition [2] -12.3% | viability increase [3] -1.27% | viability [4] 100% | viability [5] 100% | inhibition [6] 0.355% | RAM network inhibition [7] 7.69%

Cc1ccc(CSc2nnc(Cn3c(=O)sc4ccccc43)n2C)cc1
inactive: growth inhibition [1] -10.6% | growth inhibition [2] 5.88% | viability increase [3] 2.44% | viability [4] 95.8% | viability [5] 88.2% | inhibition [6] 2.75% | RAM network inhibition [7] 6.03%

COCc1cc(C)nc(N2CCN(c3ccccc3)CC2)c1C#N
inactive: growth inhibition [1] -15.6% | growth inhibition [2] -7.64% | viability increase [3] 0.13% | viability [4] 86.3% | viability [5] 81.9% | inhibition [6] 2.28% | RAM network inhibition [7] 6.31%

COC(=O)C(C)Sc1nnc(Cc2cc(=O)[nH]c(=O)[nH]2)n1-c1ccc(OC)cc1 (stereo not drawn)
inactive: growth inhibition [1] 8.07% | growth inhibition [2] 4.31% | viability increase [3] 0.81% | viability [4] 106% | viability [5] 101% | inhibition [6] 1.41% | RAM network inhibition [7] 2.47%

COc1ccc(C(=O)N2CCN(c3ccc(C)c(C)c3)CC2)cc1OC
inactive: growth inhibition [1] -6.27% | growth inhibition [2] -4.04% | viability increase [3] -0.89% | viability [4] 99.5% | viability [5] 92% | inhibition [6] 0.21% | RAM network inhibition [7] 2.55%

COc1ccc(C(=O)Nc2c(N)nc(SCC(=O)N3CCCCCC3)[nH]c2=O)cc1OC
inactive: growth inhibition [1] -2.35% | growth inhibition [2] -3.33% | viability increase [3] -0.26% | viability [4] 96.8% | viability [5] 102% | inhibition [6] 1.97% | RAM network inhibition [7] 5.94%
